# An excerpt weighted towards active compounds, which were near 4% of everything screened.
# ERa coact pot – ER-alpha (human) coactivator binding potentiation | P03372 | TR-FRET ERalpha-LBD/SRC-Cy5 coactivator binding, 2 h; 100 = basal binding, no effect | coactivator binding (% of control), % at 25.6 µM | hit rate 1.3% among 86,000 | AID 639; in the data active means activity above about 200%;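 further: binding measured in presence of low estradiol as agonist stimulus; 0% = peptide alone without receptor and 100% = receptor with peptide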
# FAK blocker – inhibitors of human focal adhesion kinase; Q05397; biochemical FAK kinase activity assay; inhibition, %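 (tested at 7 µM)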; hit rate 0.84% among 97,000; in the data active means inhibition above about 19%;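 further: 0% = DMSO and 100% = reference compound high control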
# ERb SRC1 inh – blocks coactivator binding to human estrogen receptor beta | Q92731 | TR-FRET ER-beta LBD / SRC1-Cy5 peptide binding; receptor agonist-loaded with 1 µM estradiol | inhibition, % at 25.6 µM | hit rate 1.3% among 86,000;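 active means compounds whose percent inhibition of the receptor-coactivator binding signal exceeds about 50% in the single-dose screen, limit read from the data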;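 further: 0% = receptor plus peptide wells without compound and 100% = peptide-only wells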
# Smad3 FoxH1 inh – inhibitors of human Smad3 transcription factor binding. inhibition, % at 25 µM. TR-FRET Smad3/Dy647-FoxH1 peptide binding, europium anti-His. hit rate 0.29% among 88,000. P84022;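 active means compounds that reduce the energy-transfer binding signal between the protein and its labelled peptide by more than half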;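 further: 0% = Smad3 plus labelled peptide maximal FRET and 100% = peptide-only background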
# Target sequence (P84022 whole entry, looked up): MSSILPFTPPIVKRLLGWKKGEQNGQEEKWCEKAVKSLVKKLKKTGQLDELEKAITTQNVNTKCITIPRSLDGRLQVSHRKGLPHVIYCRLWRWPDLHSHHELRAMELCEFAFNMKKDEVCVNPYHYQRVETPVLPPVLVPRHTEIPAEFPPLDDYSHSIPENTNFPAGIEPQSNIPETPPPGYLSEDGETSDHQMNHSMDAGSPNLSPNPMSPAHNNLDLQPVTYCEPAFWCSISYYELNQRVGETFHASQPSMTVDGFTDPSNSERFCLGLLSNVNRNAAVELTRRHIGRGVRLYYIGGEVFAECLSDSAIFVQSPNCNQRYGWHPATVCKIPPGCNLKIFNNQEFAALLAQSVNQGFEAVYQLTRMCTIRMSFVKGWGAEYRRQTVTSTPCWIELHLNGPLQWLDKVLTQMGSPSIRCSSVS
# HIV Rev-RRE inh – disrupts HIV-1 Rev binding to RRE RNA | P05866 | Rev peptide-RRE RNA binding, FRET | inhibition, % at 8 µM | hit rate 0.79% among 97,000 | AID 704;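 active means inhibition above the screen-wide mean plus 3 SD, cut at about 35% in these data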;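 further: 0% = median DMSO wells and 100% = median Neomycin B control wells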
# Target sequence (P05866 whole entry, looked up): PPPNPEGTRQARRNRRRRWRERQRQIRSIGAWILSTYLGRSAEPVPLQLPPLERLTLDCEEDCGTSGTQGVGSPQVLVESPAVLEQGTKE
#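 Material: labelled RRE RNA duplex and labelled Rev peptide / Buffer or medium: HEPES pH 7.5 salt buffer with EDTA / Compound dosing: single point, 8 µM final nominal compound concentration / Benchmarks: DMSO low control, neomycin B high control / Timing: 5 min preincubation and 15 min binding, 25 °C / Technique: FRET fluorescence readout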
# ERa coact inh – ER-alpha (human) coactivator binding inhibition. P03372. TR-FRET ER-alpha LBD / SRC-1 peptide, estradiol-bound. hit rate 1.7% among 86,000. inhibition, % at 25.6 µM; in the data active means inhibition above about 50%;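 further: 0% = receptor plus peptide control and 100% = peptide only without receptor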
# * = called active by the depositor; i = inactive; . = no result given; ! = not active in a repeat; [ ] = remark or other dose.
SMILES,ERa coact pot,FAK blocker,ERb SRC1 inh,Smad3 FoxH1 inh,HIV Rev-RRE inh,ERa coact inh
CC(C(=O)N1CCN(c2ccc(Cl)cc2)CC1)c1ncc(C(F)(F)F)cc1Cl (stereo not given),.,-6,.,.,0,.
CN(C)c1ccc(C=Nc2ccc(N(C)C)cc2)cc1,78,7,58*[fluorescence artefact?],1,-20,-21
Oc1ccccc1-c1nnc(SCCN2CCOCC2)n1Cc1ccccc1,86,6,59*,14,4,26
C[C@@H](CCC(=O)O)C(=O)O,.,.,.,8,.,.
COCc1cc(C)nc(OCC(=O)N/N=C\c2cc(C)n(-c3cccc(C(F)(F)F)c3)c2C)c1C#N,.,0,.,.,0,.
O=C(CSc1ncnc2c1oc1ccccc12)Nc1ccccc1C(F)(F)F,721*[fluorescence artefact?],.,29,-7,.,23
COC(=O)Cc1csc(N)n1,109,4,63*![fluorescence artefact?],-15,11,-4
CCOc1ccc(N2CSC3=C(C#N)C(c4ccco4)CC(=O)N3C2)cc1 (stereo not given),94,-1,52*,10,6,51*
CCOC(=O)Nc1nc(-c2ccccc2)c(C)s1,.,.,.,27,.,.
Cc1ccc(NC(=O)CSc2nnnn2-c2ccc3c(c2)OCO3)cc1C,330*,3,38,2,5,56*[fluorescence artefact?]
Cc1ccc(NC(=O)Cn2nnc(C(=O)Nc3ccc(C)c(C)c3)c2N)cc1,149,-1,26,-1,7,70*[fluorescence artefact?]
Cc1cccc(NC(=O)c2sc3nc(-c4ccc(F)cc4)cn3c2C)n1,839*[fluorescence artefact?],-76,-15,-340,24,-10
CC(C)NCC[C@@H](O)c1cc2ccccc2o1,.,.,.,5,.,.
N#Cc1c(N2CCCCC2)nc(N)c2c(N)nc3c(c12)CC(c1ccccc1)O3 (stereo not given),217*[fluorescence artefact?],-7,29,-12,31,23
O=C(Nc1ccc(Cl)cc1)c1ccncc1,108,0,-8,3,5,-4
O=C(CS(=O)(=O)c1cn(Cc2ccc(Cl)cc2)c2ccccc12)N1CCCC1,86,1,51*[fluorescence artefact?],-8,10,12
C=C[C@]1(C)C[C@H](OC(=O)CO)[C@]2(C)C3C(=O)CC[C@]3(CC[C@H]2C)[C@H](C)[C@H]1O (stereo not given in full),.,.,.,9,.,.
COc1cccc(-c2nc(N3CCC(C)CC3)c3ccccc3n2)c1O,.,6,.,.,-4,.
O=S(=O)(O)c1cc(N=[N+]([O-])c2cc(S(=O)(=O)O)c3ccccc3c2)cc2ccccc12,.,.,.,39,.,.
CC(C)(C)c1cc(Br)c(O)c(CN(Cc2cc(C(C)(C)C)cc(Br)c2O)C2CCCCC2)c1,.,.,.,5,.,.
CN(C)C(=O)C1CCN(Cc2c[nH]c3ccccc23)CC1,.,.,.,12,.,.
Cc1ccc(C(=O)N/C(=C\c2cccs2)C(=O)NCCCn2ccnc2)cc1C,.,2,.,.,3,.
CN(C)Cc1ccc(C(C)(C)C)cc1-c1cc(C(C)(C)C)ccc1CN(C)C,.,.,.,-1,.,.
CCn1c(CSc2nnc(-c3cccnc3)n2-c2ccccc2C)nc2cc(C(=O)O)ccc21,253*,-3,25,9,-16,1
Cn1c(=O)[nH]c(=O)c2c1nc(CN1CCN(c3ccc(F)cc3)CC1)n2CCCc1ccccc1,109,-3,6,-7,6,11
SMILES,ERa coact pot,FAK blocker,ERb SRC1 inh,Smad3 FoxH1 inh,HIV Rev-RRE inh,ERa coact inh
Cc1[nH]c2ccc(-c3nnc(SCC(=O)c4ccccc4F)o3)cc2c1C,62,-1,46,0,1,70*
Cn1c([N+](=O)[O-])cnc1CN1CCN(CCO)CC1,.,.,.,0,.,.
CN(C)c1ccc(/C=C/C=C2/SC(=S)N(c3ccccc3)C2=O)cc1,.,-8,.,.,i,.
COc1ccc(CC[N@+]2(C)COc3cc4oc(=O)cc(C)c4cc3C2)cc1OC,.,.,.,17,.,.
COCCN(CCOC)S(=O)(=O)c1ccc(C(=O)Nc2nc(C)c(C(C)=O)s2)cc1,.,0,.,.,4,.
N#CC1=C(N)C(C#N)(C#N)[C@H](c2c(F)cccc2F)[C@H]2CC3(CC=C12)OCCO3,119,-1,0,-7,56*,-7
O=C1C2=C(Nc3cc([N+](=O)[O-])ccc3N2)O[C@@H]1c1c[nH]c2ccc(COc3ccccc3)cc12,.,.,.,5,.,.
Cc1cccc(S(=O)(=O)C(C#N)c2nc3ccccc3nc2N2CCCC2)c1 (stereo not given),61,18,23,3,82*[fluorescence artefact?],13
N#C/C(=C(\O)Cc1ccccc1)c1nc2ccccc2[nH]1,409*[fluorescence artefact?],3,21,-2,6,11
Cn1c(=O)c(NCCc2ccccc2)c2c3c(cccc31)C(=O)c1ccccc1-2,97,3,7,11,140*[fluorescence artefact?],-4
COC(=O)CN1C(=O)S/C(=C/c2cc(C)n(C)c2C)C1=O,.,-3,.,.,-2,.
Cc1ccc(-c2nn3c(C)nnc3s2)cc1NC(=O)COc1ccc(Cl)cc1,325*,-8,9,-2,6,7
CCC(Sc1nc2cc(OC)c(OC)cc2c2nc(C)nn12)C(=O)NCc1ccco1 (stereo not given),132,.,47,-5,.,50*[fluorescence artefact?]
CCn1c(O)c(/C=N/N=C/c2ccccc2)c2ccc(C3=NNC(=O)CC3)cc21,105,3,-9,6,57*,-16
CCOCC(=O)Nc1cccc(C(=O)OCC)c1,116,3,-4,4,6,60*
Cc1ccc(N2C(=O)c3cccc4c(N5CCN(C)CC5)ccc(c34)C2=O)c2cccnc12,113,3,40,5,110*[fluorescence artefact?],42
COC(=O)c1nn(-c2cccc(C(F)(F)F)c2)c(=O)cc1Sc1ccccn1,.,0,.,.,8,.
COc1ccc(-c2nnc(-c3ccc(N(C)C)cc3)o2)cc1,99,0,-6,-9,3,-4
O=C(O)Cc1cccnc1,.,.,.,-1,.,.
O=C(O)[C@@H](c1ccccc1)N1Cc2ccccc2C1=O,597*[fluorescence artefact?],-2,17,5,4,-18
Cc1cnn(-c2ccc3nnc(-c4ccc(Cl)cc4)n3n2)c1,329*[fluorescence artefact?],7,29,1,-2,26
Cc1cc(C)cc(NC(=O)C2CCCN(c3nc(C)cc(C)n3)C2)c1 (stereo not given),90,.,75*[fluorescence artefact?],-5,.,4
O=c1c[n+](CC[n+]2cc(=O)o[nH]2)[nH]o1,.,.,.,-5,.,.
COc1ccc(CC(NC(C)=O)C(=O)NC2CCN(C(=O)NCc3ccccc3)CC2)cc1OC (stereo not given),117,0,87*[fluorescence artefact?],2,3,-5
COc1cccc(-n2nnnc2SCC(=O)Nc2ccc(C(C)=O)cc2)c1,332*,-2,30,-15,2,33
O=c1oc2ccccc2cc1-c1nnc(NCc2ccco2)s1,96,7,18,14,44*,34
Cc1nc2sccn2c1-c1nc(C2CC2)c(C(=O)c2ccc3c(c2)NC(=O)CO3)s1,67,.,53*[fluorescence artefact?],-8,.,61*
CC[C@H]1CC[C@H]2[C@H]3CC=C4C[C@H](OC(C)=O)[C@@H](N)C[C@@]4(C)[C@@H]3CC[C@]12C,.,.,.,-4,.,.
